# ROMK mod: ROMK potassium channel modulators, primary screen, cell-based, thallium flux, MLSMR library | ATP-sensitive inward rectifier potassium channel 1 (Homo sapiens), P48048 | Tet-inducible ROMK, thallium flux fluorescence; actives lie on both sides | B-score at 10 µM | actives 2% (n = 130,000) | AID 1918, 2009;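 active = signal ratio slope over the read window, or its plate-corrected B-score, at least 3 SD from the plate mean, either direction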;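 also: B-score of the F/F0 ratio slope over 7 to 12 s after thallium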
# Target sequence (P48048 whole entry, looked up): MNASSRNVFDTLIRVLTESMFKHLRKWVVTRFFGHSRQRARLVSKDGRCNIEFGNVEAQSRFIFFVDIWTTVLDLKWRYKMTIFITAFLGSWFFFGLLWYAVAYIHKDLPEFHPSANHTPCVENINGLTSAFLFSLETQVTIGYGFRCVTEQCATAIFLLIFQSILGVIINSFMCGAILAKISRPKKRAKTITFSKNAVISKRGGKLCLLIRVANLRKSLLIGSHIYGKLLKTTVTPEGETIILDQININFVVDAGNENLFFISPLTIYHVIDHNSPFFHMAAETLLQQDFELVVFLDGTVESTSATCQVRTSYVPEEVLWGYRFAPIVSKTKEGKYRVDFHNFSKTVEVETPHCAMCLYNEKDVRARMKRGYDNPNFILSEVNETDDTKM
# Calb biofilm kill: clotrimazole potentiators killing C. albicans biofilm, primary screen, 4-compound mixtures; C. albicans biofilm persisters + clotrimazole, fluorescence viability; primary screen in compound mixtures of four per well; inhibition, % at 7.6 µM; actives 0.02% (n = 120,000);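 active = inhibition above 30.3% in the primary screen of four-compound pools, then above 30% when the compound was retested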;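 also: compounds exposed to preformed 24 h biofilms for 48 h; 0% = untreated biofilm control and 100% = clotrimazole plus chlorhexidine kill blank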
#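 Test system: C. albicans biofilms. Buffer or medium: RPMI/MOPS medium, pH 7.0. Timing: 48 h compound exposure at 37 °C. Technique: Alamar Blue fluorescence. Evaluation: percent inhibition of biofilm viability.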
# * hit, by the source's call; · = not tested or not shown. This is one part of a sample in which hits are shown more often than they occur.
SMILES,ROMK mod,Calb biofilm kill
CN1CCN(c2ccccc2NC(=O)COc2ccccc2)CC1,-0.52,·
O=C(/C=C/c1ccccc1Cl)NCc1ccco1,-0.55,·
CCOc1cc(/C=C2\C(=O)ON=C2C)ccc1OCc1ccccc1,·,14
C=CCn1c(=S)[nH]c2ccccc2c1=O,0.0068,·
CC(C)c1ccc(OCc2ccc(C(=O)O)o2)cc1,·,13
COC(=O)c1sccc1NC(=S)N1CCN(c2cc(C)ccc2C)CC1,0.001,14
O=C(NNS(=O)(=O)c1ccccc1[N+](=O)[O-])c1ccccc1[N+](=O)[O-],1.6,21
CCS(=O)(=O)C1=NN2C(=N)/C(=C\c3ccc(SCc4ccco4)o3)C(=O)N=C2S1,-2.9,-4
COc1ccccc1-c1nnc(Nc2nc3c(OC)cccc3s2)o1,2.4*,·
CCCc1[nH]nc2c1C(c1ccc(OC)c(CSC3=NCCS3)c1)C(C#N)=C(N)O2 (configuration not stated),-3.1*,·
Cn1c(=S)[nH]c2scc(-c3cccs3)c2c1=O,4*,10
CSc1ccc(N/N=C(/C#N)S(=O)(=O)C(C)(C)C)cc1,-3.2*,14
COc1ccc(NC(=O)C(=O)NNC(=O)C(C)Oc2ccc(Cl)cc2Cl)cc1 (configuration not stated),4.8*,10
COc1ccc(C(=O)N/N=C/c2sc3ccccc3c2O)cc1,-4.5*,11
Fc1ccc(-c2nnc(CSc3nnc4ccccn34)o2)cc1,0.011,0
Cc1nnc(SCC(=O)NC(C)(C)C)n1NCc1c(F)cccc1Cl,-0.018,16
C=CCn1c(=S)[nH]c2scc(-c3cccs3)c2c1=O,3.5*,16
CC(=O)c1c(C)[nH]c(C(=O)NCc2ccco2)c1C,1.7,-10
Cc1ccc(C(=O)c2cc([N+](=O)[O-])ccc2N2CCOCC2)cc1,·,16
Cc1ccccc1C(=O)NNC(=S)NC(=O)c1ccc(Cl)cc1Cl,4.9*,·
Cc1[nH][nH]c(=O)c1C(c1c(C)[nH][nH]c1=O)c1cn(Cc2ccc(F)cc2)c2ccccc12,-4.8*,12
C=CCn1c(CSCc2ccc(Cl)cc2Cl)nnc1SCC(=O)Nc1ccc(C(=O)O)cc1,·,15
COc1cc(/C=N/NC(=O)C2(O)c3ccccc3-c3ccccc32)ccc1O,-0.0093,21
O=C(O)c1cccc2c1C(=O)c1ccccc1-2,·,12
Cc1ccc(S(=O)(=O)c2c(C)nn(C(C)(C)C)c2OC(=O)CC(C)C)cc1,0.21,15
SMILES,ROMK mod,Calb biofilm kill
CC(=O)Nc1cc(OC(C)=O)c2nonc2c1OC(C)=O,-4.2*,·
O=C(c1cccc(C(F)(F)F)c1)N(c1ccccn1)C1CCCCC1,0.06,0
COC(=O)c1ccc(COc2ccc(C)cc2[N+](=O)[O-])o1,·,-1
O=C(CSCc1ccc(Cl)cc1)N/N=C/c1ccccc1,0.039,·
CC[C@@H]1C=C(C)C[C@H](C)C[C@H](OC)[C@H]2O[C@@](O)(C(=O)C(=O)N3CCCC[C@H]3C(=O)O[C@H](/C(C)=C/[C@@H]3CC[C@@H](O)[C@H](OC)C3)[C@H](C)[C@@H](O)CC1=O)[C@H](C)C[C@@H]2OC,-3.6*,11
O=C(NC(=S)N1CCCCCC1)c1ccc(Cl)cc1Cl,7.1*,18
COc1ccc(S(=O)(=O)N2CCN(C(=O)c3ccco3)CC2)cc1OC,0.81,·
CC(=O)NCc1ccc(C(=O)O)cc1,·,20
COC(=O)/C=c1\[nH]c2nnc(C)n2c1=O,0.39,-1
Cc1cc(C)n(C(=O)/C(C#N)=N/Nc2cc(Cl)cc(Cl)c2)n1,-1.5,9
O=C(NC(=S)Nc1cccnc1)c1cc2ccccc2o1,3.5*,17
COc1cccc(-c2nnc(Nc3nc4c(F)cccc4s3)o2)c1,9.4*,·
Cc1cccc(C)c1OCC(=O)Nc1cccc(-c2nnc(-c3ccccc3)o2)c1,-1.8,·
N=C1C(c2nc3ccccc3s2)=C(O)CN1c1ccccc1,1.1,15
C/C(=N\Nc1ccc2nncn2n1)c1cccs1,·,19
Cc1ccc(CNC(=O)CCCc2ccccc2)cc1,·,29
O=C(COC(=O)c1ccccc1C(=O)c1ccc(Cl)cc1)NC(c1ccccc1)c1ccccc1,·,27
COC(=O)CC(c1ccc(OC)c(OC)c1)c1ccc(OC)c(OC)c1,0.44,-5
Cc1cc(C(=O)CSc2nc3ccccc3c(=O)[nH]2)c(C)n1CC1CCCO1 (configuration not stated),-1.3,9
CCOC(=O)C1=C(c2ccccc2)N(C)C(=O)NC1c1ccc(OC(F)F)c(OC)c1 (configuration not stated),-4.6*,·
CN1CCN(NC(=O)CN2C(=O)S/C(=C\c3c(Cl)cccc3Cl)C2=O)CC1,-0.38,11
COc1cc(/C=C2\C(=O)ON=C2c2ccccc2)cc(Cl)c1O,-15*,13
O=C(Oc1cccc([N+](=O)[O-])c1)N1CCCCC1,-0.91,-5
Cc1cc(F)ccc1N1CCC(N2CCN(C(C)C)C(CCO)C2)CC1 (configuration not stated),0.99,-5
O=C(NC(=S)N1CCN(c2nc(-c3ccccc3)cs2)CC1)c1cncc(Br)c1,4.8*,5
SMILES,ROMK mod,Calb biofilm kill
CCOc1ccc(Nc2cc(C)nc(-n3nc(C)cc3C)n2)cc1,2.7*,·
COc1ccc(/C=C2\CC/C(=C\c3ccc(OC)cc3OC)C2=O)c(OC)c1,-2.7*,18
CC(C)C(=O)Nc1nc2cc3c(cc2s1)OCCO3,-0.07,21
O=S(=O)(N/N=C1/CCCc2ccccc21)c1ccc(Br)cc1,-3.7*,8
Cn1nc(C(F)(F)F)c(C#N)c1N1CCN(c2ccccc2F)CC1,-0.67,·
COc1cc(OC)c(NC(=O)c2ccc3c(SCC(=O)O)c4c(nc3c2)CCCC4)cc1Cl,0.072,4
Nc1nn(-c2ccccc2)c(N)c1N=Nc1ccc2c(c1)OCO2,2.7,-9
CCN1/C(=C/c2ccc3cc(C)ccc3[n+]2CC)Sc2cc(C)c(C)cc21,·,32*
Cc1ccc(NC(=O)Cc2cc(C(=O)O)c3ccccc3n2)c(C)c1,1.1,8
Cc1ccn2c(CNCC3OCCc4ccccc43)c(C(=O)N3CCCCCC3)nc2c1 (configuration not stated),-2.5,13
Nn1c(SCc2cccc(Br)c2)nnc1-c1cccnc1,·,19
CC(=O)Nc1sc2c(c1C(N)=O)CCC2,2.5*,16
CCCC(C)NC(=O)COC(=O)c1cccc(NS(C)(=O)=O)c1 (configuration not stated),·,9
CCOC(=O)C1CCCN(C(=O)c2cn(CC(C)C)c(=O)c3cc(OC)c(OC)cc23)C1 (configuration not stated),0.51,·
COC(=O)c1ccc(C(=O)N(CCN(C)C)c2nc3c(Cl)cccc3s2)cc1,2.9e-05,16
CC1(C)CC(=O)C2=C(C1)OC1=C(C(=O)CC(C)(C)C1)C2c1ccc(O)cc1O,-8*,·
COCCNC(=O)/C(C#N)=C/c1ccc(C)o1,·,52
Cc1[nH][nH]c(=O)c1C=NCc1ccc(Cl)cc1,-0.2,11
